Assay [1] deals with T1, Gonadotropin-releasing hormone receptor (Homo sapiens, UniProt P30968).
T1 sequence (P30968 whole entry): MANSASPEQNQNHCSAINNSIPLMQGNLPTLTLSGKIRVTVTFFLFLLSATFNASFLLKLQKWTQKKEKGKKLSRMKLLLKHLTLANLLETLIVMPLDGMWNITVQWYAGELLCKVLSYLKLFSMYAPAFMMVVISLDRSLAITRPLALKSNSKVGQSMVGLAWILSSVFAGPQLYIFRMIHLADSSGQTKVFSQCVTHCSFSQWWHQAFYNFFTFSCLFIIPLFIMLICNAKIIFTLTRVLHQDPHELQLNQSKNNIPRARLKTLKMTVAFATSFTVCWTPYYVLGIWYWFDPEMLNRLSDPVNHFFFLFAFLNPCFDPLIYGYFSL
The experiment in a line: Competitive antagonism of GnRH-induced response in the reporter gene assay. The assay is classed as functional. Conditions: read-out: pA2 (converted). The essentials:
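Same HEK293 human GnRH receptor luciferase reporter cells. Seven-point GnRH curve (10 µM to 10 pM final) run in duplicate without or with four to five increasing compound concentrations (10 min preincubation, 37 °C), then 5 h and luminescence. GnRH EC50 at each level by four-parameter logistic fit, giving pA2; mean of two determinations in duplicate.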
On the technique in general: In a reporter assay the amount or activity of a reporter protein is the signal.

The target of assay [2] is T1, Gonadotropin-releasing hormone receptor. The assay is described as follows: Antagonism of human GnHR receptor, determined in a reporter gene assay in HEK293 cells. Format: functional, cell-based. The essentials: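 HEK293 cells stably expressing cloned human GnRH receptor plus luciferase reporter under LH alpha subunit promoter, plated 24 h before assay. Compound in 1% DMSO added 10 min at 37 °C, then GnRH at 3 nM final; 5 h incubation, luciferase luminescence read. Six concentrations in duplicate; blank-subtracted cps as % of GnRH control; mean of two determinations.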

Each structure is given as a SMILES string. Where a SMILES comes first, the peptide text is derived from it. [ ]: non-standard residue; d: D form. d(hArg(Et2)) = CCN=C(NCC)NCCCC[C@@H](N)C(=O)O; hArg(Et2) = CCN=C(NCC)NCCCC[C@H](N)C(=O)O; dPhe(4-Cl) = N[C@H](Cc1ccc(Cl)cc1)C(=O)O; d2Nal = N[C@H](Cc1ccc2ccccc2c1)C(=O)O; Lys(iPr) = CC(C)NCCCC[C@H](N)C(=O)O; NMeY = CN[C@@H](Cc1ccc(O)cc1)C(=O)O; d3Pal = N[C@H](Cc1cccnc1)C(=O)O

One may read the IC50 as the concentration at which inhibition is half-maximal. Lower therefore signals greater potency in that assay. With `CC(=O)N[C@H](Cc1ccc2ccccc2c1)C(=O)N[C@H](Cc1ccc(Cl)cc1)C(=O)N[C@H](Cc1cccnc1)C(=O)N[C@@H](CO)C(=O)N[C@@H](Cc1ccc(NC(=O)[C@@H]2CC(=O)NC(=O)N2)cc1)C(=O)N[C@H](Cc1cccnc1)C(=O)N[C@@H](CC(C)C)C(=O)N[C@@H](CCCCNC(C)C)C(=O)N1CCC[C@H]1C(=O)N[C@H](C)C(N)=O`, the Kb in assay [1] was 2 nM. In assay [2], this molecule had an IC50 of 2.8 nM. For `CNC(=O)NCc1ccc(C[C@@H](NC(=O)[C@H](Cc2ccc(NC(=O)[C@@H]3CC(=O)NC(=O)N3)cc2)NC(=O)[C@H](CO)NC(=O)[C@@H](Cc2cccnc2)NC(=O)[C@@H](Cc2ccc(Cl)cc2)NC(=O)[C@@H](Cc2ccc3ccccc3c2)NC(C)=O)C(=O)N[C@@H](CC(C)C)C(=O)N[C@@H](CCCCNC(C)C)C(=O)N2CCC[C@H]2C(=O)N[C@H](C)C(N)=O)cc1` the same measures were 0.794 nM and 7.9 nM. For `CC(=O)N[C@H](Cc1ccc2ccccc2c1)C(=O)N[C@H](Cc1ccc(Cl)cc1)C(=O)N[C@H](Cc1cccnc1)C(=O)N[C@@H](CO)C(=O)N[C@@H](Cc1ccc(NC(=O)[C@@H]2CC(=O)NC(=O)N2)cc1)C(=O)N[C@H](Cc1ccc(NC(=O)[C@@H]2CC(=O)NC(=O)N2)cc1)C(=O)N[C@@H](CC(C)C)C(=O)N[C@@H](CCCCNC(C)C)C(=O)N1CCC[C@H]1C(=O)N[C@H](C)C(N)=O`, in that order: 1 nM and 10.8 nM. As for `CC(=O)Nc1ccc(C[C@@H](NC(=O)[C@H](Cc2ccc(NC(=O)c3cc(=O)[nH]c(=O)[nH]3)cc2)NC(=O)[C@H](CO)NC(=O)[C@@H](Cc2cccnc2)NC(=O)[C@@H](Cc2ccc(Cl)cc2)NC(=O)[C@@H](Cc2ccc3ccccc3c2)NC(C)=O)C(=O)N[C@@H](CC(C)C)C(=O)N[C@@H](CCCCNC(C)C)C(=O)N2CCC[C@H]2C(=O)N[C@H](C)C(N)=O)cc1`, 10.7 nM corresponded to half-maximal inhibition in assay [2] (IC50).

Turning to `CC(=O)Nc1ccc(C[C@H](NC(=O)[C@H](CO)NC(=O)[C@@H](Cc2cccnc2)NC(=O)[C@@H](Cc2ccc(Cl)cc2)NC(=O)[C@@H](Cc2ccc3ccccc3c2)NC(C)=O)C(=O)N[C@H](Cc2ccc(CNC(N)=O)cc2)C(=O)N[C@@H](CC(C)C)C(=O)N[C@@H](CCCCNC(C)C)C(=O)N2CCC[C@H]2C(=O)N[C@H](C)C(N)=O)cc1`, the Kb in assay [1] is 0.631 nM. In assay [2], this molecule had an IC50 of 6.4 nM. For `CCN=C(NCC)NCCCC[C@H](NC(=O)[C@H](CC(C)C)NC(=O)[C@@H](CCCCNC(=NCC)NCC)NC(=O)[C@H](Cc1ccc(O)cc1)NC(=O)[C@H](CO)NC(=O)[C@@H](Cc1cccnc1)NC(=O)[C@@H](Cc1ccc(Cl)cc1)NC(=O)[C@@H](Cc1ccc2ccccc2c1)NC(C)=O)C(=O)N1CCC[C@H]1C(=O)N[C@H](C)C(N)=O` [GANIRELIX ACETATE] (Ac-[d2Nal][dPhe(4-Cl)][d3Pal]SY[d(hArg(Et2))]L[hArg(Et2)]P[dA]-NH2) the same measures were 0.501 nM and 3.6 nM. Regarding `CC(=O)NCc1ccc(C[C@@H](NC(=O)[C@H](Cc2ccc(NC(=O)[C@@H]3CC(=O)NC(=O)N3)cc2)NC(=O)[C@H](CO)NC(=O)[C@@H](Cc2cccnc2)NC(=O)[C@@H](Cc2ccc(Cl)cc2)NC(=O)[C@@H](Cc2ccc3ccccc3c2)NC(C)=O)C(=O)N[C@@H](CC(C)C)C(=O)N[C@@H](CCCCNC(C)C)C(=O)N2CCC[C@H]2C(=O)N[C@H](C)C(N)=O)cc1`, the Kb in assay [1] is 1 nM. Further, inhibition in assay [2] was half-maximal at 9.5 nM (IC50).

In turn, `CC(=O)N[C@H](Cc1ccc2ccccc2c1)C(=O)N[C@H](Cc1ccc(Cl)cc1)C(=O)N[C@H](Cc1cccnc1)C(=O)N[C@@H](CO)C(=O)N[C@@H](Cc1ccc(NC(=O)[C@@H]2CC(=O)NC(=O)N2)cc1)C(=O)N[C@H](Cc1ccc2ccccc2c1)C(=O)N[C@@H](CC(C)C)C(=O)N[C@@H](CCCCNC(C)C)C(=O)N1CCC[C@H]1C(=O)N[C@H](C)C(N)=O` had an IC50 in assay [2] of 13 nM. Regarding `CC(=O)N[C@H](Cc1ccc2ccccc2c1)C(=O)N[C@H](Cc1ccc(Cl)cc1)C(=O)N[C@H](Cc1cccnc1)C(=O)N[C@@H](CO)C(=O)N[C@@H](Cc1ccc(NC(=O)[C@@H]2CC(=O)NC(=O)N2)cc1)C(=O)N[C@H](Cc1ccc(CNC(N)=O)cc1)C(=O)N[C@@H](CC(C)C)C(=O)N[C@@H](CCCCNC(C)C)C(=O)N1CCC[C@H]1C(=O)N[C@H](C)C(N)=O`, the Kb in assay [1] is 1.26 nM. The molecule also returned an IC50 in assay [2] of 5.6 nM. For `CCNC(=O)[C@@H]1CCCN1C(=O)[C@H](CCCCNC(C)C)NC(=O)[C@H](CC(C)C)NC(=O)[C@@H](Cc1ccc(CNC(N)=O)cc1)NC(=O)[C@H](Cc1ccc(NC(=O)[C@@H]2CC(=O)NC(=O)N2)cc1)NC(=O)[C@H](CO)NC(=O)[C@@H](Cc1cccnc1)NC(=O)[C@@H](Cc1ccc(Cl)cc1)NC(=O)[C@@H](Cc1ccc2ccccc2c1)NC(C)=O`, the Kb in assay [1] was 0.631 nM. The same molecule came in with an IC50 in assay [2] of 8.8 nM. On to `CC(=O)Nc1ccc(C[C@@H](NC(=O)[C@H](Cc2ccc(CNC(=O)[C@@H]3CC(=O)NC(=O)N3)cc2)NC(=O)[C@H](CO)NC(=O)[C@@H](Cc2cccnc2)NC(=O)[C@@H](Cc2ccc(Cl)cc2)NC(=O)[C@@H](Cc2ccc3ccccc3c2)NC(C)=O)C(=O)N[C@@H](CC(C)C)C(=O)N[C@@H](CCCCNC(C)C)C(=O)N2CCC[C@H]2C(=O)N[C@H](C)C(N)=O)cc1`, for which the Kb in assay [1] is 0.316 nM. The molecule also showed an IC50 in assay [2] of 7.9 nM. Take `CC(=O)N[C@H](Cc1ccc2ccccc2c1)C(=O)N[C@H](Cc1ccc(Cl)cc1)C(=O)N[C@H](Cc1cccnc1)C(=O)N[C@@H](CO)C(=O)N[C@@H](Cc1ccc(NC(=O)[C@@H]2CC(=O)NC(=O)N2)cc1)C(=O)N[C@H](CCCNC(N)=O)C(=O)N[C@@H](CC(C)C)C(=O)N[C@@H](CCCCNC(C)C)C(=O)N1CCC[C@H]1C(=O)N[C@H](C)C(N)=O`: the Kb in assay [1] was 0.794 nM. This molecule also had an IC50 in assay [2] of 5.8 nM.

For `CC(=O)N[C@H](Cc1ccc2ccccc2c1)C(=O)N[C@H](Cc1ccc(Cl)cc1)C(=O)N[C@H](Cc1cccnc1)C(=O)N[C@@H](CO)C(=O)N(C)[C@@H](Cc1ccc(O)cc1)C(=O)N[C@H](CC(N)=O)C(=O)N[C@@H](CC(C)C)C(=O)N[C@@H](CCCCNC(C)C)C(=O)N1CCC[C@H]1C(=O)N[C@H](C)C(N)=O` [ABARELIX] (Ac-[d2Nal][dPhe(4-Cl)][d3Pal]S[NMeY][dN]L[Lys(iPr)]P[dA]-NH2), in assay [1], the Kb was 0.794 nM. The same molecule displayed an IC50 in assay [2] of 3.5 nM.

For the molecule `CC(=O)NCc1ccc(C[C@@H](NC(=O)[C@H](Cc2ccc(NC(=O)[C@H]3CC(=O)NC(=O)N3)cc2)NC(=O)[C@H](CO)NC(=O)[C@@H](Cc2cccnc2)NC(=O)[C@@H](Cc2ccc(Cl)cc2)NC(=O)[C@@H](Cc2ccc3ccccc3c2)NC(C)=O)C(=O)N[C@@H](CC(C)C)C(=O)N[C@@H](CCCCNC(C)C)C(=O)N2CCC[C@H]2C(=O)N[C@H](C)C(N)=O)cc1`, the Kb in assay [1] was 1.58 nM. Also, the 50% inhibitory concentration (IC50) in assay [2] is 7 nM.

For `CC(=O)N[C@H](Cc1ccc2ccccc2c1)C(=O)N[C@H](Cc1ccc(Cl)cc1)C(=O)N[C@H](Cc1cccnc1)C(=O)N[C@@H](CO)C(=O)N[C@@H](Cc1ccc(NC(=O)[C@H]2CC(=O)NC(=O)N2)cc1)C(=O)N[C@H](Cc1ccc(CNC(N)=O)cc1)C(=O)N[C@@H](CC(C)C)C(=O)N[C@@H](CCCCNC(C)C)C(=O)N1CCC[C@H]1C(=O)N[C@H](C)C(N)=O`, half-maximal inhibition in assay [2] (IC50) was put at 7.7 nM.
